Measured values published in ChEMBL document CHEMBL2346548, “Design, synthesis, and structure-activity relationship studies of tryptanthrins as antitubercular agents” (J Nat Prod, 2013).
Values after ≈ are worked out from the molar mass of the structure shown.

Test system: Mycobacterium tuberculosis
Experiment: Antitubercular activity against Mycobacterium tuberculosis H37Rv incubated at 37 degC for 7 days by microplate alamar blue assay
Assay type: functional
Conditions: not given
Procedure, shortened: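 Mtb H37Rv was grown in 7H9 broth with glycerol, Casitone, 10% OADC and 0.05% Tween 80 to OD600 0.4. Compounds were 2-fold serially diluted from DMSO stocks in 7H9, and wells were inoculated at 2 × 10⁵ CFU/mL. After 7 days at 37 °C, Alamar Blue was added and read after a further 24 h. MIC was the lowest concentration preventing the blue-to-pink change.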

Compared with `COc1ccc2c(c1)C(=O)c1nc3ccccc3c(=O)n1-2`, `O=C1c2cc([N+](=O)[O-])ccc2-n2c1nc1ccccc1c2=O` is 2-fold lower in MBC90: 0.5 µg/mL (≈ 1.8 µM) for the first, 0.25 µg/mL (≈ 0.853 µM) for the second.

Going from `O=C1c2ccccc2-n2c1nc1ccc([N+](=O)[O-])cc1c2=O` to `O=C1c2cc([N+](=O)[O-])ccc2-n2c1nc1ncccc1c2=O`, the MBC90 falls from 32 µg/mL (≈ 109 µM) to 4 µg/mL (≈ 13.6 µM) (8-fold).

Compound `CS(=O)(=O)Nc1ccc2c(c1)C(=O)c1nc3ccccc3c(=O)n1-2` has an MBC90 of 2 µg/mL (≈ 5.86 µM).

Same assay, conditions: Mycobacterium tuberculosis, H37Rv, 168 h

First: O=C1c2ccccc2-n2c1nc1ncccc1c2=O
Second: O=C1c2cc([N+](=O)[O-])ccc2-n2c1nc1ncccc1c2=O
The MIC of the first is 8-fold higher: 4 µg/mL (≈ 16 µM) for the first, 0.5 µg/mL (≈ 1.7 µM) for the second.

Going from `O=C1c2ccc(N3CCOCC3)cc2-n2c1nc1ccncc1c2=O` to `O=C1c2ccccc2-n2c1nc1ccc([N+](=O)[O-])cc1c2=O`, the MIC falls from 32 µg/mL (≈ 95.7 µM) to 16 µg/mL (≈ 54.6 µM) (2-fold).

First: O=C1C2=Nc3ccncc3CN2c2ccc(Cl)cc21
Second: O=C1C2=Nc3ccncc3CN2c2ccccc21
The MIC of the first is 8-fold lower: 2 µg/mL (≈ 7.42 µM) for the first, 16 µg/mL (≈ 68 µM) for the second.

Going from `O=C1C2=Nc3ccccc3CN2c2ccccc21` to `O=C1C2=Nc3ccccc3CN2c2ccc(OC(F)(F)F)cc21`, the MIC falls from 1 µg/mL (≈ 4.27 µM) to 0.125 µg/mL (≈ 0.393 µM) (8-fold).

First: COc1ccc2c(c1)C(=O)c1nc3ccccc3c(=O)n1-2
Second: O=C1c2cc([N+](=O)[O-])ccc2-n2c1nc1ccccc1c2=O
The MIC of the first is 31-fold higher: 1 µg/mL (≈ 3.59 µM) for the first, 0.032 µg/mL (≈ 0.109 µM) for the second.

Work on `CS(=O)(=O)Nc1ccc2c(c1)C(=O)c1nc3ccccc3c(=O)n1-2` yielded an MIC of 4 µg/mL (≈ 11.7 µM).

Test system: not listed separately
Experiment: Metabolic stability in human liver microsomes assessed as parent compound remaining at 1 uM incubated for 1 hr by HPLC-MS/MS method
Assay type: ADME, Microsome
Conditions: read-out: Stability
Procedure, shortened: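 Pooled mixed-gender human liver microsomes (0.3 mg/mL protein), 1 μM compound with NADP-regenerating system in phosphate buffer pH 7.4, 1 h at 37 °C; parent measured at start and end by HPLC-MS/MS; duplicate means.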

Compound `O=C1c2cc([N+](=O)[O-])ccc2-n2c1nc1ccccc1c2=O` has a remaining at 1 h, 1 µM of 33%.

Test system: Mycobacterium tuberculosis
Experiment: Antitubercular activity against non-replicating Mycobacterium tuberculosis H37Rv incubated for 10 days by LORA method
Assay type: functional
Conditions: 240 h
Procedure, shortened: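 H37Rv carrying pFCA-luxAB was adapted to low oxygen by gradual self-depletion in a sealed, slowly stirred flask. It was then exposed to compounds for 10 days under anaerobic conditions. Cultures recovered for 28 h in ambient oxygen before n-decanal substrate was added and luminescence read. MIC was the lowest concentration giving a 90% reduction in luminescence versus untreated controls.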

First: O=C1c2ccccc2-n2c1nc1ncccc1c2=O
Second: O=C1c2cc([N+](=O)[O-])ccc2-n2c1nc1ccccc1c2=O
The MIC90 of the first is 9.6-fold higher: 23 µg/mL (≈ 92.3 µM) for the first, 2.4 µg/mL (≈ 8.18 µM) for the second.

Going from `O=C1C2=Nc3ccncc3CN2c2ccc(Cl)cc21` to `O=C1C2=Nc3ccncc3CN2c2ccccc21`, the MIC90 rises from 8.3 µg/mL (≈ 30.8 µM) to greater than 20 µg/mL.

In the case of `O=C1C2=Nc3ccccc3CN2c2ccccc21`, the MIC90 was 20 µg/mL (≈ 85.4 µM).

Test system: not listed separately
Experiment: Solubility in simulated intestinal fluid at pH 7.6 by HPLC method
Assay type: physicochemical
Conditions: not given
Procedure, shortened: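 Simulated intestinal fluid medium; each analogue 200 μM final in 2% DMSO, shaken 24 h at room temperature, then HPLC with photodiode array read at 230 nm; duplicate, means given.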

`O=C1c2cc([N+](=O)[O-])ccc2-n2c1nc1ccccc1c2=O` gave a solubility of 152 µM (≈ 44.5 µg/mL).

Test system: not listed separately
Experiment: Protein binding in human plasma at 10 uM incubated for 8 hrs at 37 degC by equilibrium dialysis method
Assay type: ADME, cell-free
Conditions: read-out: PPB (converted)
Procedure, shortened: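 Equilibrium dialysis: 10 μM compound in 1% DMSO in human plasma vs 0.05 M phosphate buffer pH 7.5 across 12–14 K cutoff membrane, at least 8 h at 37 °C; HPLC-photodiode detection at 230 nm; duplicate means.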

In the case of `O=C1c2cc([N+](=O)[O-])ccc2-n2c1nc1ccccc1c2=O`, the fraction unbound at 8 h, 10 µM was 0.031.

Test system: not listed separately
Experiment: Aqueous solubility in PBS buffer at pH 7.4 by HPLC method
Assay type: physicochemical
Conditions: PBS buffer, read-out: solubility
Procedure, shortened: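 Compound at 200 μM final in 2% DMSO in PBS pH 7.4, shaken 24 h at room temperature; quantified by HPLC with photodiode array detection at 230 nm; duplicate, mean reported.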

Compound `O=C1c2cc([N+](=O)[O-])ccc2-n2c1nc1ccccc1c2=O` has a solubility of 64.3 µM (≈ 18.9 µg/mL).

Test system: Mycobacterium tuberculosis
Experiment: Antitubercular activity against Mycobacterium tuberculosis H37Rv incubated at 37 degC for 14 days in presence of 40% human serum by microplate alamar blue assay
Assay type: functional
Conditions: 336 h
Procedure, shortened: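 This is the MABA run in 7H9 broth containing 40% human serum. Compounds were 2-fold serially diluted, and wells were inoculated with H37Rv at 2 × 10⁵ CFU/mL. Incubation was at 37 °C for 14 days, then Alamar Blue was added. MIC was the lowest concentration preventing the blue-to-pink colour change.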

Compared with `O=C1c2ccccc2-n2c1nc1ncccc1c2=O`, `O=C1c2cc([N+](=O)[O-])ccc2-n2c1nc1ncccc1c2=O` is 2-fold lower in MIC: 8 µg/mL for the first, 4 µg/mL for the second.

First: O=C1c2ccc(N3CCOCC3)cc2-n2c1nc1ccncc1c2=O
Second: O=C1c2ccccc2-n2c1nc1ccc([N+](=O)[O-])cc1c2=O
The MIC of the first is higher: greater than 32 µg/mL for the first, 32 µg/mL for the second.

First: O=C1C2=Nc3ccccc3CN2c2ccccc21
Second: O=C1C2=Nc3ccccc3CN2c2ccc(OC(F)(F)F)cc21
The MIC of the first is 4-fold higher: 2 µg/mL for the first, 0.5 µg/mL for the second.

Compared with `COc1ccc2c(c1)C(=O)c1nc3ccccc3c(=O)n1-2`, `O=C1c2cc([N+](=O)[O-])ccc2-n2c1nc1ccccc1c2=O` is 4-fold lower in MIC: 2 µg/mL for the first, 0.5 µg/mL for the second.

Work on `CS(=O)(=O)Nc1ccc2c(c1)C(=O)c1nc3ccccc3c(=O)n1-2` yielded an MIC greater than 8 µg/mL.

Test system: Vero
Experiment: Cytotoxicity against african green monkey Vero cells
Assay type: cell-based, Chlorocebus sabaeus
Conditions: Chlorocebus sabaeus, Vero; read-out: IC50

Going from `O=C1c2ccccc2-n2c1nc1ncccc1c2=O` to `O=C1c2cc([N+](=O)[O-])ccc2-n2c1nc1ncccc1c2=O`, the IC50 falls from 24 µg/mL (≈ 96.3 µM) to less than 0.2 µg/mL.

`O=C1c2ccc(N3CCOCC3)cc2-n2c1nc1ccncc1c2=O` and `O=C1c2ccccc2-n2c1nc1ccc([N+](=O)[O-])cc1c2=O` cannot be ordered by IC50: greater than 20 µg/mL for the first, 64 µg/mL (≈ 218 µM) for the second.

Going from `O=C1C2=Nc3ccncc3CN2c2ccc(Cl)cc21` to `O=C1C2=Nc3ccncc3CN2c2ccccc21`, the IC50 rises from 3.7 µg/mL (≈ 13.7 µM) to greater than 20 µg/mL.

Going from `O=C1C2=Nc3ccccc3CN2c2ccccc21` to `O=C1C2=Nc3ccccc3CN2c2ccc(OC(F)(F)F)cc21`, the IC50 falls from 42 µg/mL (≈ 179 µM) to 1.3 µg/mL (≈ 4.08 µM) (32-fold).

Compared with `COc1ccc2c(c1)C(=O)c1nc3ccccc3c(=O)n1-2`, `O=C1c2cc([N+](=O)[O-])ccc2-n2c1nc1ccccc1c2=O` is 5.1-fold higher in IC50: 5.5 µg/mL (≈ 19.8 µM) for the first, 28 µg/mL (≈ 95.5 µM) for the second.

With `CS(=O)(=O)Nc1ccc2c(c1)C(=O)c1nc3ccccc3c(=O)n1-2` the IC50 was greater than 8 µg/mL.

Test system: not listed separately
Experiment: Solubility in simulated gastric fluid at pH 1.5 by HPLC method
Assay type: physicochemical
Conditions: not given
Procedure, shortened: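 Compound at 200 μM final in 2% DMSO in simulated gastric fluid, shaken 24 h at room temperature; HPLC-photodiode array detection at 230 nm; duplicate means.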

`O=C1c2cc([N+](=O)[O-])ccc2-n2c1nc1ccccc1c2=O` showed a solubility of 5.1 µM (≈ 1.5 µg/mL).
